High-throughput results: PubChem, several laboratories
The list is not random: actives were taken first. Their share in the collection is about 2.5%.
TRPC4 block – TRPC4 (mouse) channel inhibition. AID 2247. Q9QUQ5. actives 0.39% (n = 300,000). B-score at 10 µM. HEK293 TRPC4beta/mu-opioid, DAMGO-evoked Fluo4 calcium flux; hits give low values;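 active means B-score over 3 SD under the library average, no early fluorescence shift, positive overall ratio signal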
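System: stable TRPC4beta/mu-opioid receptor HEK293 cells; Dosing: single-point compound dosing; Measured by: Fluo4 Ca2+ flux fluorescence; Read-out basis: per-well B score of integrated baseline-normalized Fluo4 ratio.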
TRPC6 act – activators of mouse TRPC6 channel; HEK293-TRPC6 membrane potential dye fluorescence; hits give high values; B-score at 10 µM; actives 0.13% (n = 310,000); Q61143;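 active means B-score of the integrated fluorescence ratio above library mean plus 3 SD, and starting fluorescence ratio within library mean plus 5 SD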;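 further: higher score means more depolarization so channel activation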
TRPC4 agonist – activators of mouse TRPC4 channel; Q9QUQ5; HEK293 TRPC4beta/mu-opioid, Fluo4 calcium fluorescence; hits give high values; B-score at 10 µM; actives 0.49% (n = 310,000);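 active means B-score above 5 SD of library B-scores, and initial fluorescence ratio not above library mean plus 5 SD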;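 further: positive B-score marks a calcium rise read as TRPC4 activation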
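System – HEK293 cells stably co-expressing mouse TRPC4beta and mu-opioid receptor · Signal – Fluo4 calcium-sensitive dye fluorescence, kinetic, 1 Hz baseline · Benchmarks – buffer (low) and maximal DAMGO (high) · Read-out – B score of integrated fluorescence ratio per well · Incubation – dye loading 45 min room temperature, 110 s kinetic read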
Pemphigus Ab inh – human desmoglein-3 autoantibody binding inhibition; binding (percent of control), % at 10 µM; actives 0.48% (n = 310,000); DSG3-coupled beads, scFv-anti-DSG3-GFP binding, flow cytometry; hits give low values;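 active means binding more than 3 SD below its plate's average and above zero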;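 further: hits lower antibody fragment binding to DSG3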
TRPC6 inh – blocks the mouse TRPC6 cation channel. Q61143. HEK293-TRPC6, membrane potential dye, ACh-evoked depolarization; hits give low values. B-score at 10 µM. actives 1.1% (n = 310,000). AID 2553;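 active means B-score under library mean minus 3 SD, initial fluorescence not abnormally high, positive integrated signal ratio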;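 further: B-score derived from integrated fluorescence ratio over the kinetic read; more negative B-score means stronger inhibition of depolarization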
TRPC4 PAM – allosterically enhances the mouse TRPC4 cation channel; B-score at 10 µM; Q9QUQ5; actives 0.42% (n = 310,000); HEK293 TRPC4beta/mu-opioid, DAMGO EC20, Fluo-4 Ca2+ flux; hits give high values;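 active means B-score of calcium response area above 5 SD of library B-scores, with initial fluorescence ratio within 5 SD of library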;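 further: B-score of integrated fluorescence ratio over time as area under calcium response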
* = called active by the depositor; i = inactive; / = no result given.

SMILES	TRPC4 block	TRPC6 act	TRPC4 agonist	Pemphigus Ab inh	TRPC6 inh	TRPC4 PAM
CSc1ncccc1C(=O)OCc1cccc([N+](=O)[O-])c1	i	i	i	113	i	i
COc1ccc(CCC(=O)O)cc1OC	i	i	i	100	i	i
COc1ccc(C2=Nn3c(nnc3-c3ccccc3F)SC2)cc1OC1CCOC1 (configuration not stated)	/	/	/	82*	/	/
O=[N+]([O-])c1ccc(N2CCN(CCO)CC2)c2ncccc12	i	i	56*	113	i	21*
Cc1cccn2c(=O)c(C=O)c(N3CCCCC3)nc12	i	i	i	102	i	i
COCCN(CC(=O)NC1CCCCC1)C(=O)CCCC(=O)Nc1ccccn1	i	i	i	97	i	i
O=C(NCC(=O)N(c1cccc(F)c1)C(C(=O)NC1CCCC1)c1ccco1)c1ccco1 (configuration not stated)	i	i	i	96	i	i
O=C1CC[C@@H](C(=O)O)N1	/	/	/	104	/	/
COC(=O)CSc1nnc2n(-c3ccc(OC)cc3)c(=O)c3c4c(sc3n12)CCCCC4	-7*	i	i	97	i	i
Cc1ccn2c(CNCCCn3cccn3)c(C(=O)N3CCCCCC3)nc2c1	-7*	i	i	99	i	i
CC(=O)Nc1ccc(C(=O)COC(=O)C2CC2C)c(F)c1 (configuration not stated)	/	/	/	104	/	/
Cc1ccc(/C=N/N2CCN(C3c4ccccc4-c4ccccc43)CC2)o1	i	i	i	112	i	i
O=C(Nc1ccc(F)cc1F)c1ccco1	i	i	70*	91	i	i
COC(=O)C1C(c2ccccc2)C(C(=O)N2CCN(C)CC2)C1c1ccccc1 (configuration not stated)	i	i	64*	98	i	i
COc1ccc(-c2noc(CCC(=O)N3CCN(c4ccccc4F)CC3)n2)cc1	/	/	/	98	/	/
CCOc1ccccc1N1CCN(CC(O)COC2CCCc3ccccc32)CC1 (configuration not stated)	i	i	i	-39*	i	i
COc1cc(CNCCc2ccc(F)cc2)ccc1OCc1ccc(Cl)nc1	-6*	i	i	103	i	i
CC(C)c1nnc(NC(=O)CCC(=O)N2CCN(Cc3ccccc3)CC2)s1	i	i	i	106	i	12*
O=C(CSC1=NS(=O)(=O)c2cc(Cl)ccc2N1)c1ccc(Cl)cc1	i	i	i	99	i	i
COc1cc(/C=N/Nc2nc(C)cc(C)n2)cc(OC)c1OC	i	i	i	111	i	i
O=C(c1cccs1)N1CCN(c2ncc(Br)cn2)CC1	i	i	175*	108	i	i
CCOC(=O)[C@@H]1[C@H]2COc3ccc(Br)cc3[C@H]2N2C(=O)N(c3ccc(C)cc3)C(=O)[C@]12C	i	i	i	104	i	i
COCCCNC(=O)c1c(N)n(/N=C/c2cccnc2)c2nc3ccccc3nc12	i	i	i	/	i	i
Cc1ccccc1Nc1nnc(SCC(=O)NC2CCCc3ccccc32)s1 (configuration not stated)	i	i	i	105	i	i
COc1cc(NC(=O)CCCN2C(=O)NC(C)(C)C2=O)cc(OC)c1	/	/	/	114	/	/
SMILES	TRPC4 block	TRPC6 act	TRPC4 agonist	Pemphigus Ab inh	TRPC6 inh	TRPC4 PAM
CC(N=Cc1c(O)c2ccccc2oc1=O)C(=O)O (configuration not stated)	i	i	i	51*	i	i
CCN(C(=O)CSc1ncccn1)c1c(N)n(Cc2ccccc2)c(=O)[nH]c1=O	/	/	/	116	/	/
O=C(CNC(=O)c1cccs1)NCC(=O)OCc1ccc(F)cc1	i	i	i	102	i	i
Cc1ccc(NC(=O)c2ccc(-n3cncn3)c([N+](=O)[O-])c2)cc1	i	i	i	/	i	i
CC(C)CN(C(=O)COC(=O)COc1ccc2ccccc2c1)c1c(N)n(Cc2ccccc2)c(=O)[nH]c1=O	i	i	i	93	i	16*
CCN(CC)CCN(C(=O)c1ccccc1OC)c1nc2ccc(F)cc2s1	-6*	i	i	107	i	i
CCN(C(=O)CN1CCOCC1)C1(C)C(=O)c2ccccc2C1=O	i	i	i	91	i	i
O=C(NCc1nnc(SCc2ccc(F)cc2)n1-c1ccc(F)cc1)C12CC3CC(CC(C3)C1)C2	i	i	i	102	i	i
CCCCN(CC)CCCNC(=O)c1ccc(CS(=O)(=O)c2ccccc2C)o1	i	i	68*	85	i	i
S=c1[nH]c(-c2ccccc2)cn1/N=C/c1cccnc1	i	i	i	80*	i	i
COc1ccc(OC)c(Nc2cc(-c3ccccc3)nc(N)n2)c1	-7*	i	i	/	-5.4*	i
O=C(CCc1ccc(F)c(F)c1)NC1CCCN(Cc2ccc(Cl)cc2)C1 (configuration not stated)	i	i	53*	100	i	i
CCc1cccc(OCC(=O)Nc2ccc(C(=O)O)cc2NC(=O)COc2cccc(CC)c2)c1	-8*	i	i	100	i	i
CCN(CC(=O)NCc1cccs1)C(=O)c1ccc(NS(=O)(=O)c2ccc(F)cc2)cc1	i	i	i	105	i	i
O=C(OC(C(=O)NCC1CCCO1)c1ccc(F)cc1)c1cccs1 (configuration not stated)	i	i	47*	106	i	i
Cc1ccc(NC(=O)c2cc(-c3cc(C)c(C)cc3O)n[nH]2)cc1C	i	i	i	105	i	i
COc1ccc(NC(=O)CN2C(=O)/C(=C3\SC(=S)N(CCC(=O)O)C3=O)c3ccccc32)cc1	i	i	i	82*	i	i
Cc1ccc(OCC(=O)NNC(=S)NC(=O)C2CCCCC2)c(C)c1	i	i	54*	105	i	i
Cc1nc(CN2CCCCC2)cc(=O)[nH]1	i	i	i	121	i	i
Cc1ccc(NC(=O)COC(=O)C(NS(=O)(=O)c2ccc(Cl)cc2)C(C)O)c(Br)c1 (configuration not stated)	i	i	i	53*	i	i
